Assay [1] concerns Plasmodium falciparum. Nature of the assay: Antiplasmodial activity against Plasmodium falciparum F32-Tanzania assessed as time required to reach 5% parasitaemia at 0.2 uM treated for 48 hrs. It counts as functional. An outline of the steps: (§1)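 Sorbitol-synchronized ring-stage cultures at 5% parasitemia and 2.5% hematocrit in human O+ erythrocytes, in RPMI with human serum at 37°C under 5% CO2. Drug-containing medium for 48 h, then RPMI wash and return to drug-free culture. Endpoint was days to reach 5% parasitemia, followed up to 21 days. Three or more independent experiments; mean ± SD.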

Assay [2] has as its system Plasmodium falciparum. Nature of the assay: Antiplasmodial activity against artemisinin-tolerant Plasmodium falciparum F32-Tanzania assessed as time required to reach 5% parasitaemia at 0.2 uM treated for 48 hrs. It is filed as functional. The gist of the method: as §1
Assay [3] concerns Plasmodium falciparum. Nature of the assay: Antiplasmodial activity against Plasmodium falciparum F32-Tanzania assessed as inhibition of parasite growth at 0.1 uM treated for 96 hrs. It is filed as functional, organism-based. An outline of the steps:
(§2)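 Sorbitol-synchronized ring cultures (5% parasitemia, 2.5% hematocrit) in O+ human RBCs, RPMI with 5% human serum, 37°C, 5% CO2. Medium was swapped for artemisinin-containing medium for 48 or 96 h, then washed out and culture resumed drug-free. Parasitemia was tracked to record days to reach 5%; cultures with no parasites by day 21 were scored as no recovery. Runs were done at least three times, except 48 h/70 μM and the 96 h conditions, which were done once.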

In assay [4] the test system is Plasmodium falciparum. Nature of the assay: Antiplasmodial activity against artemisinin-tolerant Plasmodium falciparum F32-Tanzania assessed as time required to reach 5% parasitaemia at 0.1 uM treated for 96 hrs. It is filed as functional. The gist of the method:
as §2

The test system of assay [5] is Plasmodium falciparum. Briefly: Antiplasmodial activity against Plasmodium falciparum F32-Tanzania assessed as inhibition of parasite growth at 1 uM treated for 96 hrs. It counts as functional, organism-based. The gist of the method:
as §2

Assay [6] relates to Plasmodium falciparum. Nature of the assay: Antiplasmodial activity against artemisinin-tolerant Plasmodium falciparum F32-Tanzania assessed as time required to reach 5% parasitaemia at 1 uM treated for 96 hrs. It is filed as functional. The gist of the method:
as §2

For assay [7], the system named is Plasmodium falciparum. Briefly: Antiplasmodial activity against artemisinin-tolerant Plasmodium falciparum F32-Tanzania assessed as parasitaemia at 9 uM after 48 hrs by rhodamine 123 staining. It counts as functional. The gist of the method: (§3)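 Infected RBCs were stained with R123 (1 μg/ml in RPMI, 37°C, 5 min), washed, and incubated 30 min under culture conditions. Nuclei were counterstained with DAPI (1 μg/ml, 37°C, 20 min). Thin smears were read the same day by epifluorescence; R123-positive (polarized mitochondria) parasites were scored as viable.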

Assay [8] concerns Plasmodium falciparum. Nature of the assay: Antiplasmodial activity against artemisinin-tolerant Plasmodium falciparum F32-Tanzania assessed as decrease in appearance of late trophozoites at 9 uM after 24 hrs by rhodamine 123 staining. It is filed as functional, organism-based. An outline of the steps:
as §3

The test system of assay [9] is Plasmodium falciparum. Briefly: Antiplasmodial activity against artemisinin-tolerant Plasmodium falciparum F32-Tanzania assessed as decrease in appearance of late trophozoites at 9 uM after 48 hrs by rhodamine 123 staining. It is filed as functional, organism-based. The gist of the method:
as §3

The test system of assay [10] is Plasmodium falciparum. Briefly: Antiplasmodial activity against artemisinin-tolerant Plasmodium falciparum F32-Tanzania assessed as decrease in occurrence of normal parasite cell cycle at 9 uM measured after 24 to 30 hrs of drug removal by rhodamine 123 staining. It counts as functional, organism-based. The gist of the method: as §3
Assay [11] relates to Plasmodium falciparum. Nature of the assay: Antiplasmodial activity against artemisinin-tolerant Plasmodium falciparum F32-Tanzania assessed as decrease in appearance of late trophozoites at 9 uM measured after 24 to 30 hrs of drug removal by rhodamine 123 staining. It is filed as functional, organism-based. The gist of the method:
as §3

The subject of assay [12] is Plasmodium falciparum. Briefly: Antiplasmodial activity against artemisinin-tolerant Plasmodium falciparum F32-Tanzania assessed as decrease in appearance of late schizonts at 9 uM measured after 24 to 30 hrs of drug removal by rhodamine 123 staining. It is filed as functional, organism-based. An outline of the steps: as §3
Assay [13] deals with Plasmodium falciparum. Nature of the assay: Antiplasmodial activity Plasmodium falciparum F32-Tanzania assessed as decrease in appearance of parasite quiescent rings at 9 uM after 48 hrs by rhodamine 123 staining. It is filed as functional, organism-based. An outline of the steps: as §3
In assay [14] the test system is Plasmodium falciparum. Briefly: Antiplasmodial activity Plasmodium falciparum F32-Tanzania assessed as decrease in appearance of mature parasite forms at 9 uM measured after 24 to 30 hrs of drug removal by rhodamine 123 staining. It counts as functional, organism-based. An outline of the steps:
as §3

Assay [15] relates to Plasmodium falciparum. Nature of the assay: Antiplasmodial activity against artemisinin-tolerant Plasmodium falciparum F32-Tanzania assessed as decrease in appearance of late-stage parasites at 9 uM after 24 hrs by FACS analysis. It counts as functional, organism-based. An outline of the steps:
(§4)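 Samples were stained with DAPI (1 μg/ml) and analysed immediately by flow cytometry (400,000 events). Gates were calibrated with uninfected RBCs, sorbitol-synchronized rings, and magnetically isolated trophozoites and schizonts.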

Assay [16] concerns Plasmodium falciparum. Nature of the assay: Antiplasmodial activity against artemisinin-tolerant Plasmodium falciparum F32-Tanzania assessed as decrease in appearance of late-stage parasites at 9 uM after 48 hrs by FACS analysis. It is filed as functional, organism-based. The gist of the method:
as §4
A general note: In flow cytometry, cells or beads pass a laser one at a time.

The subject of assay [17] is Plasmodium falciparum. Briefly: Antiplasmodial activity against artemisinin-tolerant Plasmodium falciparum F32-Tanzania assessed as decrease in appearance of late-stage parasites at 9 uM measured after 24 hrs of drug removal by FACS analysis. It counts as functional, organism-based. The gist of the method: as §4
In assay [18] the test system is Plasmodium falciparum. Nature of the assay: Antiplasmodial activity against artemisinin-tolerant Plasmodium falciparum F32-Tanzania assessed as inhibition of parasite growth at 9 uM after 48 hrs by FACS analysis in presence of sorbitol. It is filed as functional, organism-based.
Assay [19] deals with Plasmodium falciparum. Briefly: Antiplasmodial activity against artemisinin-tolerant Plasmodium falciparum F32-Tanzania assessed as inhibition of parasite growth at 9 uM measured after 24 to 30 hrs of drug removal by FACS analysis in presence of sorbitol. It counts as functional, organism-based.
The subject of assay [20] is Plasmodium falciparum. Briefly: Antiplasmodial activity against artemisinin-tolerant Plasmodium falciparum F32-Tanzania assessed as decrease in parasite recovery time at 9 uM treated for 48 hrs in presence of 0.5 uM MDR1 inhibitor penfluridol. It is filed as functional, organism-based.
Assay [21] relates to Plasmodium falciparum. Nature of the assay: Antiplasmodial activity against Plasmodium falciparum F32-Tanzania assessed as time required to reach 5% parasitaemia at 9 uM treated for 48 hrs. It is filed as functional. An outline of the steps:
as §2

Assay [22] deals with Plasmodium falciparum. Briefly: Antiplasmodial activity against artemisinin-tolerant Plasmodium falciparum F32-Tanzania assessed as time required to reach 5% parasitaemia at 9 uM treated for 48 hrs. It counts as functional. The gist of the method:
as §2

The subject of assay [23] is Plasmodium falciparum. Nature of the assay: Antiplasmodial activity against Plasmodium falciparum F32-Tanzania assessed as time required to reach 5% parasitaemia at 18 uM treated for 48 hrs. It counts as functional. The gist of the method:
as §2

Assay [24] relates to Plasmodium falciparum. Briefly: Antiplasmodial activity against artemisinin-tolerant Plasmodium falciparum F32-Tanzania assessed as time required to reach 5% parasitaemia at 18 uM treated for 48 hrs. It is filed as functional. An outline of the steps: as §2
Assay [25] has as its system Plasmodium falciparum. Nature of the assay: Antiplasmodial activity against Plasmodium falciparum F32-Tanzania assessed as inhibition of parasite growth at 35 uM treated for 48 hrs. It counts as functional, organism-based. The gist of the method: as §2
Assay [26] concerns Plasmodium falciparum. Nature of the assay: Antiplasmodial activity against artemisinin-tolerant Plasmodium falciparum F32-Tanzania assessed as time required to reach 5% parasitaemia at 35 uM treated for 48 hrs. It is filed as functional. The gist of the method: as §2
Assay [27] deals with Plasmodium falciparum. Briefly: Antiplasmodial activity against Plasmodium falciparum F32-Tanzania assessed as inhibition of parasite growth at 70 uM treated for 48 hrs. It is filed as functional, organism-based. An outline of the steps: as §2
The test system of assay [28] is Plasmodium falciparum. Briefly: Antiplasmodial activity against artemisinin-tolerant Plasmodium falciparum F32-Tanzania assessed as time required to reach 5% parasitaemia at 70 uM treated for 48 hrs. It counts as functional. The gist of the method:
as §2

The subject of assay [29] is Plasmodium falciparum. Briefly: Antiplasmodial activity against Plasmodium falciparum F32-Tanzania assessed as time required to reach 5% parasitaemia at 2.6 uM treated for 48 hrs. It counts as functional. The gist of the method: as §1
For assay [30], the system named is Plasmodium falciparum. Nature of the assay: Antiplasmodial activity against artemisinin-tolerant Plasmodium falciparum F32-Tanzania assessed as time required to reach 5% parasitaemia at 2.6 uM treated for 48 hrs. It counts as functional. An outline of the steps: as §1

Active and inactive are the calls of the source. The rule behind the calls is not given here.

The record followed here is ChEMBL document CHEMBL1255433 (Antimicrob Agents Chemother, 2010).

`CCN(CC)CCCC(C)Nc1ccnc2cc(Cl)ccc12` (configuration not stated) [CHLOROQUINE]: the Time in the assay with Plasmodium falciparum [1] and in the assay on Plasmodium falciparum [2] was 14 days throughout.

Regarding `C[C@@H]1CC[C@H]2[C@@H](C)C(=O)O[C@@H]3O[C@@]4(C)CC[C@@H]1[C@]32OO4` [ARTEMISININ], the inhibition entry in the assay on Plasmodium falciparum [3], with Plasmodium falciparum [5], in the assay with Plasmodium falciparum [18], with Plasmodium falciparum [19], in the assay on Plasmodium falciparum [25] and with Plasmodium falciparum [27] was “Active” in each case. Moreover, the Time with Plasmodium falciparum [4] is 15 days; with Plasmodium falciparum [6], 16 days; in the assay with Plasmodium falciparum [21] it was 16 days; in the assay with Plasmodium falciparum [22] it was 6 days; in the assay on Plasmodium falciparum [23], “<=17 day”; in the assay on Plasmodium falciparum [24], 7 days. Moreover, the Time in the assay on Plasmodium falciparum [26] turned out to be 11 days; in the assay on Plasmodium falciparum [28], 17 days. The Activity with Plasmodium falciparum [7] is 0.1%. Besides, the result with Plasmodium falciparum [8], in the assay with Plasmodium falciparum [9], with Plasmodium falciparum [13], in the assay on Plasmodium falciparum [14], in the assay on Plasmodium falciparum [15] and in the assay with Plasmodium falciparum [16] was Active. Further, in the assay on Plasmodium falciparum [20], the result was Active. Also, the outcome in the assay with Plasmodium falciparum [10], in the assay with Plasmodium falciparum [11], in the assay with Plasmodium falciparum [12] and in the assay on Plasmodium falciparum [17] was inactive.

Take `C[C@H]1[C@H](OC(=O)CCC(=O)O)O[C@@H]2O[C@@]3(C)CC[C@H]4[C@H](C)CC[C@@H]1[C@@]24OO3` [ARTESUNATE]: the Time in the assay with Plasmodium falciparum [29] amounted to 14 days; in the assay with Plasmodium falciparum [30] it was 6 days; in the assay with Plasmodium falciparum [21], 15 days; with Plasmodium falciparum [22], 8 days.
